ChEMBL document CHEMBL4261538, “Synthesis and molecular docking studies of xanthone attached amino acids as potential antimicrobial and anti-inflammatory agents” (Medchemcomm, 2017)
Converted amounts (≈) assume the structure as drawn.

Key:
[1] = test system: Bacillus subtilis; assay: Antibacterial activity against Bacillus subtilis at 25 ug/ml incubated for 24 hrs by agar well diffusion method; type: functional; details: read-out: DIZ
Summary of the method: (§1)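 Bacteria grown in nutrient broth at 37 °C for 24 h, then subcultured at room temperature. Compounds dissolved in DMSO at 5 mg mL⁻¹ and 5–20 µL added to 6 mm wells, giving 25, 50, 75, 100 µg per well. Gentamicin was the positive control and DMSO the negative control. Plates held at 37 °C for 24 h, then inhibition zone diameter (mm) measured. Values are means of three determinations.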

[2] = test system: Candida albicans; assay: Antifungal activity against Candida albicans at 75 ug/ml incubated for 48 hrs by agar well diffusion method; type: functional; details: read-out: DIZ
Summary of the method: (§2)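 Compounds dissolved in DMSO at 5 mg mL⁻¹ and 5–20 µL added to 6 mm wells, giving 25, 50, 75, 100 µg per well. Bavistin was the positive control and DMSO the negative control. Plates incubated at 28 °C for 48 h, then inhibition zone diameter (mm) measured. Values are means of three determinations.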

[3] = test system: Klebsiella pneumoniae; assay: Antibacterial activity against Klebsiella pneumoniae at 75 ug/ml incubated for 24 hrs by agar well diffusion method; type: functional; details: read-out: DIZ; summary of the method: as §1
[4] = test system: Bacillus subtilis; assay: Antibacterial activity against Bacillus subtilis at 50 ug/ml incubated for 24 hrs by agar well diffusion method; type: functional; details: read-out: DIZ; summary of the method: as §1
[5] = test system: Aspergillus niger; assay: Antifungal activity against Aspergillus niger at 50 ug/ml incubated for 48 hrs by agar well diffusion method; type: functional; details: read-out: DIZ; summary of the method: as §2
[6] = test system: Staphylococcus aureus; assay: Antibacterial activity against Staphylococcus aureus at 25 ug/ml incubated for 24 hrs by agar well diffusion method; type: functional; details: read-out: DIZ; summary of the method: as §1
[7] = test system: Staphylococcus aureus; assay: Antibacterial activity against Staphylococcus aureus at 50 ug/ml incubated for 24 hrs by agar well diffusion method; type: functional; details: read-out: DIZ; summary of the method: as §1
[8] = test system: Candida albicans; assay: Antifungal activity against Candida albicans at 25 ug/ml incubated for 48 hrs by agar well diffusion method; type: functional; details: read-out: DIZ; summary of the method: as §2
[9] = test system: Fusarium oxysporum; assay: Antifungal activity against Fusarium oxysporum at 75 ug/ml incubated for 48 hrs by agar well diffusion method; type: functional; details: read-out: DIZ; summary of the method: as §2
[10] = test system: Aspergillus niger; assay: Antifungal activity against Aspergillus niger at 100 ug/ml incubated for 48 hrs by agar well diffusion method; type: functional; details: read-out: DIZ; summary of the method: as §2
[11] = test system: Klebsiella pneumoniae; assay: Antibacterial activity against Klebsiella pneumoniae at 50 ug/ml incubated for 24 hrs by agar well diffusion method; type: functional; details: read-out: DIZ; summary of the method: as §1
[12] = test system: Aspergillus niger; assay: Antifungal activity against Aspergillus niger at 25 ug/ml incubated for 48 hrs by agar well diffusion method; type: functional; details: read-out: DIZ; summary of the method: as §2
[13] = test system: Candida albicans; assay: Antifungal activity against Candida albicans incubated for 48 to 72 hrs by microdilution method; type: functional
Summary of the method: (§3)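 Sabouraud agar plates inoculated with fungal suspension at 10⁵ CFU mL⁻¹ plus serially diluted compounds and bavistin reference, both in DMSO. Incubated at 25 °C for 48–72 h. MIC is the lowest concentration completely inhibiting growth. Values are means of three determinations.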

[14] = test system: Bacillus subtilis; assay: Antibacterial activity against Bacillus subtilis at 100 ug/ml incubated for 24 hrs by agar well diffusion method; type: functional; details: read-out: DIZ; summary of the method: as §1
[15] = test system: Fusarium oxysporum; assay: Antifungal activity against Fusarium oxysporum at 25 ug/ml incubated for 48 hrs by agar well diffusion method; type: functional; details: read-out: DIZ; summary of the method: as §2
[16] = test system: Escherichia coli; assay: Antibacterial activity against Escherichia coli at 25 ug/ml incubated for 24 hrs by agar well diffusion method; type: functional; details: read-out: DIZ; summary of the method: as §1
[17] = test system: Erythrocyte; assay: Anti-inflammatory activity in human RBC assessed as inhibition of hypotonic solution-induced hemolysis after 10 mins by spectrophotometric method; type: functional, cell-based
Summary of the method: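 Human blood (heparinized) washed with 0.9% saline, packed cells made into a 40% v/v stock in isotonic phosphate buffer (154 mM NaCl, 10 mM sodium phosphate, pH 7.4). Stock RBC mixed with hypotonic buffer (50 mM NaCl, 10 mM phosphate, pH 7.4) plus sample at 20–100 µg mL⁻¹.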

[18] = test system: Bacillus subtilis; assay: Antibacterial activity against Bacillus subtilis incubated for 24 hrs by microdilution method; type: functional
[19] = test system: Klebsiella pneumoniae; assay: Antibacterial activity against Klebsiella pneumoniae at 25 ug/ml incubated for 24 hrs by agar well diffusion method; type: functional; details: read-out: DIZ; summary of the method: as §1
[20] = test system: Escherichia coli; assay: Antibacterial activity against Escherichia coli at 75 ug/ml incubated for 24 hrs by agar well diffusion method; type: functional; details: read-out: DIZ; summary of the method: as §1
[21] = test system: Fusarium oxysporum; assay: Antifungal activity against Fusarium oxysporum at 50 ug/ml incubated for 48 hrs by agar well diffusion method; type: functional; details: read-out: DIZ; summary of the method: as §2
[22] = test system: Klebsiella pneumoniae; assay: Antibacterial activity against Klebsiella pneumoniae incubated for 24 hrs by microdilution method; type: functional
[23] = test system: Escherichia coli; assay: Antibacterial activity against Escherichia coli at 50 ug/ml incubated for 24 hrs by agar well diffusion method; type: functional; details: read-out: DIZ; summary of the method: as §1
[24] = test system: Fusarium oxysporum; assay: Antifungal activity against Fusarium oxysporum at 100 ug/ml incubated for 48 hrs by agar well diffusion method; type: functional; details: read-out: DIZ; summary of the method: as §2
[25] = test system: Klebsiella pneumoniae; assay: Antibacterial activity against Klebsiella pneumoniae at 100 ug/ml incubated for 24 hrs by agar well diffusion method; type: functional; details: read-out: DIZ; summary of the method: as §1
[26] = test system: Staphylococcus aureus; assay: Induction of cell membrane damage in Staphylococcus aureus assessed as cell content leakage at MIC by spectrophotometric method; type: functional, organism-based; details: TDE = time-dependent effect
Summary of the method: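 Log-phase S. aureus inoculated into 0.1% sterile peptone water, with an untreated control, and held at 37 °C for 0, 30, 60 and 120 min. 1 mL of broth centrifuged and supernatant OD read at 260 nm to measure released DNA. Run in triplicate, repeated three times.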

[27] = test system: Escherichia coli; assay: Antibacterial activity against Escherichia coli incubated for 24 hrs by microdilution method; type: functional
[28] = test system: Staphylococcus aureus; assay: Antibacterial activity against Staphylococcus aureus at 100 ug/ml incubated for 24 hrs by agar well diffusion method; type: functional; details: read-out: DIZ; summary of the method: as §1
[29] = test system: Candida albicans; assay: Antifungal activity against Candida albicans at 50 ug/ml incubated for 48 hrs by agar well diffusion method; type: functional; details: read-out: DIZ; summary of the method: as §2
[30] = test system: Fusarium oxysporum; assay: Antifungal activity against Fusarium oxysporum incubated for 48 to 72 hrs by microdilution method; type: functional; summary of the method: as §3
[31] = test system: Aspergillus niger; assay: Antifungal activity against Aspergillus niger incubated for 48 to 72 hrs by microdilution method; type: functional; summary of the method: as §3
[32] = test system: Aspergillus niger; assay: Antifungal activity against Aspergillus niger at 75 ug/ml incubated for 48 hrs by agar well diffusion method; type: functional; details: read-out: DIZ; summary of the method: as §2
[33] = test system: Staphylococcus aureus; assay: Antibacterial activity against Staphylococcus aureus incubated for 24 hrs by microdilution method; type: functional
[34] = test system: Escherichia coli; assay: Antibacterial activity against Escherichia coli at 100 ug/ml incubated for 24 hrs by agar well diffusion method; type: functional; details: read-out: DIZ; summary of the method: as §1
[35] = test system: Candida albicans; assay: Antifungal activity against Candida albicans at 100 ug/ml incubated for 48 hrs by agar well diffusion method; type: functional; details: read-out: DIZ; summary of the method: as §2
[36] = test system: Staphylococcus aureus; assay: Antibacterial activity against Staphylococcus aureus at 75 ug/ml incubated for 24 hrs by agar well diffusion method; type: functional; details: read-out: DIZ; summary of the method: as §1
[37] = test system: Bacillus subtilis; assay: Antibacterial activity against Bacillus subtilis at 75 ug/ml incubated for 24 hrs by agar well diffusion method; type: functional; details: read-out: DIZ; summary of the method: as §1

MIC [13]: 24 µg/mL (≈ 58.6 µM) | MIC [18]: 26 µg/mL (≈ 63.5 µM) | MIC [22]: 24 µg/mL (≈ 58.6 µM) | MIC [27]: 25 µg/mL (≈ 61.1 µM) | MIC [30]: 25 µg/mL (≈ 61.1 µM) | MIC [31]: 29 µg/mL (≈ 70.8 µM) | MIC [33]: 27 µg/mL (≈ 65.9 µM)
Compound: CC(C)(C)OC(=O)N1CCC[C@H]1C(=O)Oc1ccc2c(=O)c3ccccc3oc2c1
zone of inhibition at 25 µg/mL [1]: 15 mm | zone of inhibition at 75 µg/mL [2]: 27 mm | zone of inhibition at 75 µg/mL [3]: 27 mm | zone of inhibition at 50 µg/mL [4]: 24 mm | zone of inhibition at 50 µg/mL [5]: 24 mm | zone of inhibition at 25 µg/mL [6]: 17 mm | zone of inhibition at 50 µg/mL [7]: 24 mm | zone of inhibition at 25 µg/mL [8]: 16 mm | zone of inhibition at 75 µg/mL [9]: 29 mm | zone of inhibition at 100 µg/mL [10]: 33 mm | zone of inhibition at 50 µg/mL [11]: 21 mm | zone of inhibition at 25 µg/mL [12]: 17 mm | zone of inhibition at 100 µg/mL [14]: 35 mm | zone of inhibition at 25 µg/mL [15]: 20 mm | zone of inhibition at 25 µg/mL [16]: 17 mm | IC50 [17]: 34 µg/mL (≈ 83 µM) | zone of inhibition at 25 µg/mL [19]: 13 mm | zone of inhibition at 75 µg/mL [20]: 31 mm | zone of inhibition at 50 µg/mL [21]: 24 mm | zone of inhibition at 50 µg/mL [23]: 26 mm | zone of inhibition at 100 µg/mL [24]: 35 mm | zone of inhibition at 100 µg/mL [25]: 32 mm | Activity [26]: Tde | zone of inhibition at 100 µg/mL [28]: 33 mm | zone of inhibition at 50 µg/mL [29]: 22 mm | zone of inhibition at 75 µg/mL [32]: 30 mm | zone of inhibition at 100 µg/mL [34]: 36 mm | zone of inhibition at 100 µg/mL [35]: 34 mm | zone of inhibition at 75 µg/mL [36]: 29 mm | zone of inhibition at 75 µg/mL [37]: 31 mm
